# Data reported in ChEMBL document CHEMBL1132488, “On the bioactive conformation of NAN-190 (1) and MP3022 (2), 5-HT(1A) receptor antagonists” (J Med Chem, 1999).
# Experiments:
# [1] = biological target: T1, 5-hydroxytryptamine receptor 1A (Rattus norvegicus, UniProt P19327); assay: Ability to displace [3H]8-OH-DPAT from 5-hydroxytryptamine 1A receptor
# T1 sequence (P19327 whole entry): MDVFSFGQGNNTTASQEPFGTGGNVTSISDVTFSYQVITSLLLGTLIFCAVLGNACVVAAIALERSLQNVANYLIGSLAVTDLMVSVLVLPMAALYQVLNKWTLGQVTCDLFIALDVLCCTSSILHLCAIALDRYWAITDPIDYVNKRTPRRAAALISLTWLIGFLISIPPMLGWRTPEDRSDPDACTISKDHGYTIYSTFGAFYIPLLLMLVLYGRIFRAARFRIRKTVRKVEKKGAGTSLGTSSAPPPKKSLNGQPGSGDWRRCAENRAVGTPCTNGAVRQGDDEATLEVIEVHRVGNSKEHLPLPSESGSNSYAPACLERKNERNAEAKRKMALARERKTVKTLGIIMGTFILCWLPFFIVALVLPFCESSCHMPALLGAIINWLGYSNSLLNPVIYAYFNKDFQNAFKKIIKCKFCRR
# Summary of the method: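 Rat hippocampal membranes, [3H]8-OH-DPAT radioligand. Ki from at least three competition experiments, each with 10–14 drug concentrations run in triplicate. Ki calculated with the Cheng–Prusoff equation.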
# Rattus norvegicus [2] = species on record: Rattus norvegicus; assay: Dose Inducing behavioral syndrome(FT: forepaw treading) by the compound in reserpine pretreated rats.; assay type: functional
# Summary of the method: (§1)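 Male Wistar rats (260–300 g), groups of 6, given reserpine 1 mg/kg sc 18 h before test. Compounds given ip as 1% Tween 80 suspension. FBP and FT rated 0–3 in 45-s sessions every 3 min, starting 3 min after dosing. Score summed over 5 periods (max 15 per symptom). Mean ± SEM; Newman–Keuls test.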
# Rattus norvegicus [3] = species on record: Rattus norvegicus; assay: Effective dose of the required to inhibit symptoms produced by 8-OH-DPAT; assay type: functional
# Summary of the method: (§2)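 Reserpinized male Wistar rats (reserpine 1 mg/kg sc, 18 h before), groups of 6. Compound given ip in 1% Tween 80 60 min before 8-OH-DPAT 5 mg/kg sc. FBP/FT rated 0–3 at 3, 6, 9, 12 and 15 min after agonist, summed (max 15). Mean ± SEM; Newman–Keuls test; ED50 with range.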
# Rattus norvegicus [4] = species on record: Rattus norvegicus; assay: Effect on 8-OH-DAPT- induced behavioral syndrome(FT: forepaw treading) by the compound in reserpine pretreated rats at a dose of 16.; assay type: functional; summary of the method: as §2
# Rattus norvegicus [5] = species on record: Rattus norvegicus; assay: Effect on 8-OH-DAPT- induced behavioral syndrome(FBP: flat body posture) by the compound in reserpine pretreated rats at a dose of 16.; assay type: functional; summary of the method: as §2
# Rattus norvegicus [6] = species on record: Rattus norvegicus; assay: Effect on 8-OH-DAPT- induced behavioral syndrome(FBP: flat body posture) by the compound in reserpine pretreated rats at a dose of 4.; assay type: functional; summary of the method: as §2
# Rattus norvegicus [7] = species on record: Rattus norvegicus; assay: Effect on 8-OH-DAPT- induced behavioral syndrome(FT: forepaw treading) by the compound in reserpine pretreated rats at a dose of 8.; assay type: functional; summary of the method: as §2
# Rattus norvegicus [8] = species on record: Rattus norvegicus; assay: Induction of behavioral syndrome(FT: forepaw treading) by the compound in reserpine pretreated rats at a dose of 4.; assay type: functional
# Summary of the method: (§3)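 Male Wistar rats (260–300 g) were given reserpine 1 mg/kg sc in saline 18 h before testing. Test compound was then given alone ip as a 1% Tween 80 suspension (2 mL/kg). FBP and FT were each scored 0–3 and summed (maximum 15). n=6 per group; mean ± SEM; Newman–Keuls test.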
# Rattus norvegicus [9] = species on record: Rattus norvegicus; assay: Induction of behavioral syndrome(FT: forepaw treading) by the compound in reserpine pretreated rats at a dose of 8.; assay type: functional; summary of the method: as §3
# Rattus norvegicus [10] = species on record: Rattus norvegicus; assay: Effect on 8-OH-DAPT- induced behavioral syndrome(FBP: flat body posture) by the compound in reserpine pretreated rats at a dose of 8.; assay type: functional; summary of the method: as §2
# Rattus norvegicus [11] = species on record: Rattus norvegicus; assay: Induction of behavioral syndrome(FBP: flat body posture) by the compound in reserpine pretreated rats at a dose of 16.; assay type: functional; summary of the method: as §1
# Rattus norvegicus [12] = species on record: Rattus norvegicus; assay: Induction of behavioral syndrome(FBP: flat body posture) by the compound in reserpine pretreated rats at a dose of 4.; assay type: functional; summary of the method: as §3
# Rattus norvegicus [13] = species on record: Rattus norvegicus; assay: Induction of behavioral syndrome(FBP: flat body posture) by the compound in reserpine pretreated rats at a dose of 8.; assay type: functional; summary of the method: as §3
# Rattus norvegicus [14] = assay: Effect on 8-OH-DPAT-Induced LLR(lower lip retraction) in rats at a dose of 32 mg/kg; assay type: functional
# Summary of the method: (§4)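 Male Wistar rats, groups of 6. Compound given ip in 1% Tween 80 45 min before 8-OH-DPAT 1 mg/kg sc. Lower incisor visibility scored 0/0.5/1 at 15, 30 and 45 min after agonist, summed (max 3). Mean ± SEM; Newman–Keuls test; ED50 with range.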
# Rattus norvegicus [15] = assay: Induction of LLR(lower lip retraction) by the compound in rats at a dose of 8 mg/kg; assay type: functional
# Summary of the method: (§5)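 Male Wistar rats, groups of 6, given compound alone ip as 1% Tween 80 suspension. Lower incisor visibility scored 0/0.5/1 at 15, 30 and 45 min after dosing, summed (max 3 per rat). Mean ± SEM versus vehicle, Newman–Keuls test; ED50 with range.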
# Rattus norvegicus [16] = assay: Effect on 8-OH-DPAT-Induced LLR(lower lip retraction) in rats at a dose of 16 mg/kg; assay type: functional; summary of the method: as §4
# Rattus norvegicus [17] = assay: Effect on 8-OH-DPAT-Induced LLR(lower lip retraction) in rats at a dose of 8 mg/kg; assay type: functional; summary of the method: as §4
# Rattus norvegicus [18] = species on record: Rattus norvegicus; assay: Induction of behavioral syndrome(FT: forepaw treading) by the compound in reserpine pretreated rats at a dose of 16.; assay type: functional; summary of the method: as §3
# Rattus norvegicus [19] = assay: Induction of LLR(lower lip retraction) by the compound in rats at a dose of 16 mg/kg; assay type: functional; summary of the method: as §5
# Rattus norvegicus [20] = assay: Induction of LLR(lower lip retraction) by the compound in rats at a dose of 32 mg/kg; assay type: functional; summary of the method: as §5
# Rattus norvegicus [21] = species on record: Rattus norvegicus; assay: Effect on 8-OH-DAPT- induced behavioral syndrome(FT: forepaw treading) by the compound in reserpine pretreated rats at a dose of 4.; assay type: functional; summary of the method: as §2
# Rattus norvegicus [22] = species on record: Rattus norvegicus; assay: Dose inhibiting 8-OH-DPAT-induced behavioral syndrome(FBP: flat body posture) by the compound in reserpine pretreated rats.
# Rattus norvegicus [23] = species on record: Rattus norvegicus; assay: Effect on 8-OH-DAPT- induced behavioral syndrome(FT: forepaw treading) by the compound in reserpine pretreated rats at a dose of 2.; assay type: functional
# Rattus norvegicus [24] = species on record: Rattus norvegicus; assay: Effect on 8-OH-DAPT- induced behavioral syndrome(FBP: flat body posture) by the compound in reserpine pretreated rats at a dose of 2.; assay type: functional
# Rattus norvegicus [25] = species on record: Rattus norvegicus; assay: Effect on 8-OH-DAPT- induced behavioral syndrome(FT: forepaw treading) by the compound in reserpine pretreated rats at a dose of.1; assay type: functional
# Rattus norvegicus [26] = species on record: Rattus norvegicus; assay: Induction of behavioral syndrome(FT: forepaw treading) by the compound in reserpine pretreated rats at a dose of 2.; assay type: functional
# Rattus norvegicus [27] = species on record: Rattus norvegicus; assay: Induction of behavioral syndrome(FT: forepaw treading) by the compound in reserpine pretreated rats at a dose of.1; assay type: functional
# Rattus norvegicus [28] = species on record: Rattus norvegicus; assay: Effect on 8-OH-DAPT- induced behavioral syndrome(FBP: flat body posture) by the compound in reserpine pretreated rats at a dose of.1; assay type: functional
# Rattus norvegicus [29] = species on record: Rattus norvegicus; assay: Induction of behavioral syndrome(FBP: flat body posture) by the compound in reserpine pretreated rats at a dose of 2.; assay type: functional; summary of the method: as §1
# Rattus norvegicus [30] = assay: Effect on 8-OH-DPAT-Induced LLR(lower lip retraction) in rats at a dose of 1 mg/kg; assay type: functional; summary of the method: as §4
# Rattus norvegicus [31] = assay: Effect on 8-OH-DPAT-Induced LLR(lower lip retraction) in rats at a dose of 2 mg/kg; assay type: functional; summary of the method: as §4
# Rattus norvegicus [32] = assay: Effect on 8-OH-DPAT-Induced LLR(lower lip retraction) in rats at a dose of 4 mg/kg; assay type: functional; summary of the method: as §4
# Rattus norvegicus [33] = assay: Induction of LLR(lower lip retraction) by the compound in rats at a dose of 1 mg/kg; assay type: functional; summary of the method: as §5
# Rattus norvegicus [34] = assay: Induction of LLR(lower lip retraction) by the compound in rats at a dose of 2 mg/kg; assay type: functional; summary of the method: as §5
# Rattus norvegicus [35] = assay: Induction of LLR(lower lip retraction) by the compound in rats at a dose of 4 mg/kg; assay type: functional; summary of the method: as §5
# Rattus norvegicus [36] = species on record: Rattus norvegicus; assay: Induction of behavioral syndrome(FBP: flat body posture) by the compound in reserpine pretreated rats at a dose of.1; assay type: functional
smiles,measurement,setting,value
COc1ccccc1N1CCN(C2CCC(N3C(=O)[C@H]4CCCC[C@H]4C3=O)CC2)CC1 (some centres not stated),Ki,[1],72 nM
same,ED50,Rattus norvegicus [2],7.3 mg/kg
same,ED50,Rattus norvegicus [3],20 mg/kg
same,FT mean score,Rattus norvegicus [4],2
same,FBP mean score,Rattus norvegicus [5],3.2
same,FBP mean score,Rattus norvegicus [6],11.6
same,FT mean score,Rattus norvegicus [7],5.4
same,FT mean score,Rattus norvegicus [8],0.2
same,FT mean score,Rattus norvegicus [9],0.2
same,FBP mean score,Rattus norvegicus [10],9.8
same,FBP mean score,Rattus norvegicus [11],0.1
same,FBP mean score,Rattus norvegicus [12],0.2
same,FBP mean score,Rattus norvegicus [13],0.1
same,LLR score,Rattus norvegicus [14],1.1
same,LLR score,Rattus norvegicus [15],0.2
same,LLR score,Rattus norvegicus [16],1.6
same,LLR score,Rattus norvegicus [17],2.3
same,FT mean score,Rattus norvegicus [18],0.1
same,LLR score,Rattus norvegicus [19],0.3
same,LLR score,Rattus norvegicus [20],0.3
same,FT mean score,Rattus norvegicus [21],9.2
same,ED50,Rattus norvegicus [22],11 mg/kg
COc1ccccc1N1CCN(CCCCN2C(=O)c3ccccc3C2=O)CC1 [NAN-190],ED50,Rattus norvegicus [2],2.5 mg/kg
same,ED50,Rattus norvegicus [3],1.7 mg/kg
same,FT mean score,Rattus norvegicus [23],5.7
same,FBP mean score,Rattus norvegicus [24],6
same,FBP mean score,Rattus norvegicus [6],2.3
same,FT mean score,Rattus norvegicus [25],10.8
same,FT mean score,Rattus norvegicus [7],1.8
same,FT mean score,Rattus norvegicus [26],0.2
same,FT mean score,Rattus norvegicus [8],0.2
same,FT mean score,Rattus norvegicus [9],0.1
same,FT mean score,Rattus norvegicus [27],0.1
same,FBP mean score,Rattus norvegicus [10],2.3
same,FBP mean score,Rattus norvegicus [28],12.4
same,FBP mean score,Rattus norvegicus [29],0.2
same,FBP mean score,Rattus norvegicus [12],0.1
same,FBP mean score,Rattus norvegicus [13],0.2
same,LLR score,Rattus norvegicus [30],1.7
same,LLR score,Rattus norvegicus [31],1.4
same,LLR score,Rattus norvegicus [32],0.6
same,LLR score,Rattus norvegicus [33],0.1
same,LLR score,Rattus norvegicus [34],0.1
same,LLR score,Rattus norvegicus [35],0.1
same,FBP mean score,Rattus norvegicus [36],0.1
same,FT mean score,Rattus norvegicus [21],6.2
same,ED50,Rattus norvegicus [22],2 mg/kg
